Test results taken from ChEMBL document CHEMBL1795239, “MAO inhibitory activity modulation: 3-Phenylcoumarins versus 3-benzoylcoumarins” (Bioorg Med Chem Lett, 2011).

Legend:
[1] = target: T1, Amine oxidase [flavin-containing] B (Homo sapiens, UniProt P27338); experiment: Inhibition of human recombinant MAO-B using p-tyramine substrate at 100 uM by fluorometric method; conditions: for inhibition (INH): 100 µM
T1 sequence (P27338 whole entry): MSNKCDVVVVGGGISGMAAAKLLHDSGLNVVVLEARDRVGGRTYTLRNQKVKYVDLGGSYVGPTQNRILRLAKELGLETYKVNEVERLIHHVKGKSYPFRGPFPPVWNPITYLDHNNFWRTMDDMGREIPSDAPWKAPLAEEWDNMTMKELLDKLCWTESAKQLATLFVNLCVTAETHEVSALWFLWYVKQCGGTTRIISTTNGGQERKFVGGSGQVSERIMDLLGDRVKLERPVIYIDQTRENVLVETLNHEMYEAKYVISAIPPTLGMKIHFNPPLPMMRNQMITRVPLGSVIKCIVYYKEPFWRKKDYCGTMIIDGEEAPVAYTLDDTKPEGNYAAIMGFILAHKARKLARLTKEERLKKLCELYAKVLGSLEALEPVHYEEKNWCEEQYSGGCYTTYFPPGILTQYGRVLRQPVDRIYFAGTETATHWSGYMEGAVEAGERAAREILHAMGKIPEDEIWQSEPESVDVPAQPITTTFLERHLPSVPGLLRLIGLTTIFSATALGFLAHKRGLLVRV
Summary of the method: (§1)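 Recombinant human MAO-A or MAO-B expressed in baculovirus-infected BTI insect cells. Enzyme amounts set so both isoforms give the same rate, 165 pmol p-tyramine/min. Assay run in 0.05 M sodium phosphate pH 7.4 at 37 °C with compounds at several concentrations, 200 Amplex Red, 1 U/mL horseradish peroxidase and 1 mM p-tyramine. Resorufin fluorescence (ex 545/em 590 nm) read over a linear 15 min window. Vehicle controls run alongside.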

[2] = target: T2, Amine oxidase [flavin-containing] A (Homo sapiens, UniProt P21397); experiment: Inhibition of human recombinant MAO-A using p-tyramine substrate at 100 uM by fluorometric method; summary of the method: as §1
T2 sequence (P21397 whole entry): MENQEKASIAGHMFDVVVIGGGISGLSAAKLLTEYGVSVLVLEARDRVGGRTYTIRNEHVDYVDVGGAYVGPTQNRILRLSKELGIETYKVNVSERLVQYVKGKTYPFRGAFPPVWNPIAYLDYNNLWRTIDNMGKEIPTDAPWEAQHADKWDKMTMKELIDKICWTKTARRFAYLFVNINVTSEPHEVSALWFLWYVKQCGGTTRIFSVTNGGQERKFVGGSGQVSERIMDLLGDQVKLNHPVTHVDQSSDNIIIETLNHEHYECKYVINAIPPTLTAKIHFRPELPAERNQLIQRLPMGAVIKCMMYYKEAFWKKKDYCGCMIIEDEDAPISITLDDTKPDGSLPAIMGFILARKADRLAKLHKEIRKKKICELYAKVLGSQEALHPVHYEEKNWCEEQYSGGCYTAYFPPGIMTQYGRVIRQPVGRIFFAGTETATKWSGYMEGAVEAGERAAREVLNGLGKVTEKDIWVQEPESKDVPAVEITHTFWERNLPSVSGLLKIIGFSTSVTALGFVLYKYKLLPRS

[3] = target: T1, Amine oxidase [flavin-containing] B; experiment: Inhibition of human recombinant MAO-B using p-tyramine substrate by fluorometric method
Homo sapiens = organism: Homo sapiens; experiment: Selectivity index, ratio of IC50 for human recombinant MAO-A to human recombinant MAO-B
Summary of the method: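 MAO-B selectivity index is IC50(MAO-A)/IC50(MAO-B). Both IC50s come from the fluorimetric Amplex Red/peroxidase assay with 1 mM p-tyramine, using recombinant hMAO-A and hMAO-B from baculovirus-infected insect cells.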

[4] = target: T2, Amine oxidase [flavin-containing] A; experiment: Inhibition of human recombinant MAO-A using p-tyramine substrate by fluorometric method

inhibition (INH) [1]	inhibition (INH) [2]	IC50 [3] [µM]	Ratio IC50 (Homo sapiens)	inhibition at 100 µM [1] [%]	IC50 [4] [µM]	Compound
Not Active	Not Active					COc1ccc(C(=O)c2cc3cc(Br)cc(OC)c3oc2=O)cc1
	Not Active	30.9	> 3.2			O=c1oc2c(O)cc(Br)cc2cc1-c1ccccc1
	Not Active	0.00135	> 74100			COc1ccc(-c2cc3cc(Br)cc(OC)c3oc2=O)cc1
			0.19	45	19.2	O=C(c1ccc(O)cc1)c1cc2cc(Br)cc(O)c2oc1=O
	Not Active	0.0835	> 1200			COc1cc(Br)cc2cc(-c3ccccc3)c(=O)oc12
		73.9	0.63		46.8	O=C(c1ccccc1)c1cc2cc(Br)cc(O)c2oc1=O
Not Active	Not Active					COc1cc(Br)cc2cc(C(=O)c3ccccc3)c(=O)oc12
		16.9	1.2		20.7	O=c1oc2c(O)cc(Br)cc2cc1-c1ccc(O)cc1
